Like-named read-outs stand apart in the source and are kept apart here. Each block holds one compound with its values, some of them ahead of it.
Key:
[1] = biological target: 22 other nuclear receptors; assay: luciferase assays for 22 other nuclear receptors; type: cell-based; conditions: read-out: IC50 in luciferase assays for 22 other nuclear receptors
RORα = biological target: T1, RORα (Homo sapiens, UniProt P35398); assay: cell-based nuclear receptor reporter
T1 sequence (P35398 1-523): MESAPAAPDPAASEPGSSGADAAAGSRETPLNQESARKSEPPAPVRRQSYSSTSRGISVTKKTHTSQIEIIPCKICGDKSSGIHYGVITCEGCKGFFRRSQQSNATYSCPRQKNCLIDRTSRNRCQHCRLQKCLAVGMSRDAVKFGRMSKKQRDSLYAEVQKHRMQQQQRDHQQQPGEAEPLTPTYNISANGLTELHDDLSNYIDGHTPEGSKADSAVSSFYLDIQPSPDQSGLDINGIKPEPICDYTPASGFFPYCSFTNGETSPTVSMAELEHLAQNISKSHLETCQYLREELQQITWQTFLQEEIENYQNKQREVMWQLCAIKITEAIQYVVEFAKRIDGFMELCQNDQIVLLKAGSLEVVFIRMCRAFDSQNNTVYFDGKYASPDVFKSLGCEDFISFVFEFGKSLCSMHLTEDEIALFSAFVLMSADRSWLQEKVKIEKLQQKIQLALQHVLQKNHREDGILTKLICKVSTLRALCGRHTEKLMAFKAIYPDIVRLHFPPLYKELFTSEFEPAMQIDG

[2] = system: primary naïve CD4+ T cells under Th17 cell-polarizing conditions
[3] = system: CCR6- memory human T cells; assay: transcription in human CCR6- memory T cells; type: cell-based
[4] = system: experimental autoimmune encephalomyelitis (EAE)
[5] = system: RORγt occupancy at genomic binding sites; assay: ChIP-seq for RORγt in Th17 cells treated with compound; type: cell-based, mouse; conditions: for RORγt sites with decreased (lower) ChIP signal: 2.5 μM TMP778, 10 μM TMP920, 96 h
Summary of the method: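 Naive CD4+CD62Lhigh CD25− T cells (MACS then FACS sorted) were activated on plate-bound anti-CD3 and anti-CD28 (2 μg/ml each) with IL-6 (20 ng/ml) and TGF-β1 (1 ng/ml), plus IL-23 (10 ng/ml) from 48 h. Test compound (2.5 or 10 μM) or DMSO was present for 96 h. ChIP used anti-RORγt (AFKJS-9), with isotype IgG and RORγt-deficient cells as controls. Sequencing was single-end 36 bp.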

GATA3 protein = GATA3 protein expression in Th17 cells; type: cell-based, mouse; conditions: Th17 cells treated with compound
RORβ = biological target: T2, RORβ (Homo sapiens, UniProt Q92753); assay: cell-based nuclear receptor reporter
T2 sequence (Q92753 1-470): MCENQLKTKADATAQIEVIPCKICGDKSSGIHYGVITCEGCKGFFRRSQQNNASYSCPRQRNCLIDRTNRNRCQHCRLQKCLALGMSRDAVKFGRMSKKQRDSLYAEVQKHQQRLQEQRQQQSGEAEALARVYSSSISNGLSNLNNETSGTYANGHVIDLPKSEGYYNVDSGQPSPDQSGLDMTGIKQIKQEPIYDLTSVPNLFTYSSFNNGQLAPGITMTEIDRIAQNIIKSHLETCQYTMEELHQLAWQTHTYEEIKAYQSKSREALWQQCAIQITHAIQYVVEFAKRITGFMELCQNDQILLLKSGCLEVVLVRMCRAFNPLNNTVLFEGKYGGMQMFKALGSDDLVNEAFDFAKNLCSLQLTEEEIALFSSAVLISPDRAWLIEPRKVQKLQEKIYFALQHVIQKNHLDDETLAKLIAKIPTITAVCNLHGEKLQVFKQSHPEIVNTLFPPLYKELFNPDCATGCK

[6] = system: IL-17 production in CD4+ T cells; assay: IL-17 production from differentiated Th17 cells; type: cell-based, mouse; conditions: WT CD4+ T cells, MOG35-55 plus IL-23, 4 days
Summary of the method: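 Female C57BL/6 mice (8–12 wk) were immunized s.c. in the flanks with MOG35-55 (100 μg/mouse) in CFA containing M. tuberculosis H37Ra extract. Draining LN cells were restimulated with MOG35-55 and IL-23 plus test compound or DMSO for 4 days. They were then given a 4 h PMA/ionomycin/GolgiStop restimulation, fixed and permeabilized, and stained intracellularly for IL-17 and IFNγ in CD4+ cells. Values are mean ± SD.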

[7] = system: IL-17 production in Th17 cell cultures; assay: IL-17 production during Th17 cell differentiation in vitro; type: cell-based, mouse; conditions: for effect on IL-17 production in Th17 cell cultures: Digoxin at 10 μM, TMP778 over a much broader dose range; for concentration at which the inhibitory effect on IL-17 production was lost: Th17 cell-polarizing conditions
RORγ = biological target: T3, RORγ (Homo sapiens, UniProt P51449); assay: cell-based nuclear receptor reporter
T3 sequence (P51449 1-518): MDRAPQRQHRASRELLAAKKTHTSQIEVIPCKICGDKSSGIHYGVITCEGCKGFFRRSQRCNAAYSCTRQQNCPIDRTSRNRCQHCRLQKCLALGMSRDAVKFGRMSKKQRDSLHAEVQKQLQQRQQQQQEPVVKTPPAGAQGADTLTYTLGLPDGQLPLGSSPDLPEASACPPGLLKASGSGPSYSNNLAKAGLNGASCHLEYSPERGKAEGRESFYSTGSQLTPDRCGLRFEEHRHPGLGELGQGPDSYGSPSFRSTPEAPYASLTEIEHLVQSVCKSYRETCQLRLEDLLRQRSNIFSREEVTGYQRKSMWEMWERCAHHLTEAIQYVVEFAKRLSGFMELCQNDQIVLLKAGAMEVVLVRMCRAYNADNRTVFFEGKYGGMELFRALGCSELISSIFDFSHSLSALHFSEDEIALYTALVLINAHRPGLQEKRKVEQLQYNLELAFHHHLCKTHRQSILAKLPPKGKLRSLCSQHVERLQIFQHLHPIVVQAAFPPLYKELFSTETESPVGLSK

[8] = biological target: T4, RORγt ligand-binding domain (Homo sapiens, UniProt P51449); assay: FRET assay, RORγt ligand-binding domain and cofactor peptide SRC1; type: biochemical; conditions: read-out: IC50, inhibition of RORγt binding to the SRC1 peptide in the FRET assay
T4 sequence (P51449 263-518 limits assumed): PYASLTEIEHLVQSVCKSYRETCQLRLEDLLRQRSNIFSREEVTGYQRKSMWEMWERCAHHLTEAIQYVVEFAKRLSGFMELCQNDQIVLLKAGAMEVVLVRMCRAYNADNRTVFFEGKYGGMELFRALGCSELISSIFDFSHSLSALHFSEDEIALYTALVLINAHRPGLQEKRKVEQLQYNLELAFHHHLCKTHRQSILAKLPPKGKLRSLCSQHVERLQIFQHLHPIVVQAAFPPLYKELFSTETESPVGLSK

[9] = system: primary naïve CD4+ T cells under Th17 cell-polarizing conditions; assay: cell proliferation of naïve CD4+ T cells under Th17 cell-polarizing conditions; conditions: not RORγt-dependent

Structure (SMILES): Cc1ccc([C@@H](NC(=O)Cc2ccc3oc([C@@H](O)c4c(C)noc4C)cc3c2)c2ccccc2)c(C)c1 [TMP778]
IC50 [1]: > 10 µM
IC50 fold higher for RORα than in RORγ assays (RORα): roughly 100 fold
IC50 (RORα; read-out: IC50 for RORα, luciferase reporter): 1240 nM
concentration at which toxic effects on cell growth start [2]: > 2.5 µM
effect on transcription in population depleted for Th17 cells [3]: no differentially expressed genes with a fold cutoff over 1.5
percentage of IL-17+ T cells in the CNS ([4]; subcutaneous twice daily, day 21 after EAE induction): most strongly reduced the percentage of IL-17^+ T cells in the CNS
new RORγt binding sites ([5]; 2.5 μM TMP778): 179
new RORγt binding sites as share of peaks observed with compound ([5]; 2.5 μM TMP778): 8.2 % of peaks
RORγt sites with decreased (lower) ChIP signal [5]: 55 % of sites
GATA3 protein expression (GATA3 protein): increased expression of GATA3 protein
IC50 fold higher for RORβ than in RORγ assays (RORβ): roughly 100 fold
IC50 (RORβ; read-out: IC50 for RORβ, luciferase reporter): 1390 nM
inhibition of IL-17 production from differentiated Th17 cells [6]: the most potent inhibition
effect on IL-17 production in Th17 cell cultures [7]: efficiently decreased IL-17 production
IC50 (RORγ; read-out: IC50 for luciferase activity in RORγ assays): 17 nM
IC50 [8]: 5 nM

Structure (SMILES): CCS(=O)(=O)c1ccc(CC(=O)Nc2cc(Cl)c(-c3ccccc3OC(F)(F)F)c(Cl)c2)cc1 [GSK805]
effect on severity of EAE ([4]; oral, 10 mg/kg daily from day 0): efficiently ameliorate the severity of EAE
Th17 cell responses in the CNS ([4]; oral, 30 mg/kg, day 14): strongly inhibits Th17 cell responses
GATA3 protein expression (GATA3 protein): increased GATA3 protein expression
inhibition of IL-17 production during Th17 cell differentiation ([7]; GSK805 at 0.5 μM, 4 days): comparable inhibition of IL-17 production as TMP778 at 2.5 μM

IC50 [1]: > 10 µM
IC50 (RORγ; read-out: IC50 in RORγ assays): 1100 nM
IC50 [8]: 30 nM
Structure (SMILES): Cc1ccc(C(NC(=O)Cc2ccc(OCc3c(C)noc3C)cc2)c2ccccc2)c(C)c1 (stereo not shown) [TMP920]
concentration at which toxic effects on cell growth start [2]: > 10 µM
RORγt sites with decreased (lower) ChIP signal [5]: 77 % of sites
concentration at which the inhibitory effect on IL-17 production was lost [7]: < 2.5 µM

Structure (SMILES): C[C@H]1O[C@@H](O[C@H]2[C@@H](O)C[C@H](O[C@H]3[C@@H](O)C[C@H](O[C@H]4CC[C@@]5(C)[C@H](CC[C@@H]6[C@@H]5C[C@@H](O)[C@]5(C)[C@@H](C7=CC(=O)OC7)CC[C@]65O)C4)O[C@@H]3C)O[C@@H]2C)C[C@H](O)[C@@H]1O [Digoxin, reference compound]
concentration at which toxic effects on cell growth start [9]: > 10 µM
dose that caused mouse death ([4]; per injection, subcutaneous twice daily): > 100 µg
effect on RORγt binding ([5]; 10 μM Digoxin, 96 h): intermediate
effect on IL-17 production in Th17 cell cultures [7]: specifically inhibited IL-17 production
concentration at which the inhibitory effect on IL-17 production was lost [7]: < 2.5 µM
